How the values were obtained:
Rattus norvegicus [1] = assay: Antiinflammatory activity in fasted male rat assessed as decrease in carrageenan-induced pleural fluid at 10 mg/kg, po after 5 hrs by Evans blue carrageenan pleural effusion assay relative to control; type: functional
Method in brief: (§1)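 Evans blue carrageenan pleural effusion assay, run by sequential analysis. Screened first at 316 mg/kg orally alongside acetylsalicylic acid at the same dose; active agents were retested in 6 rats at one or two doses against phenylbutazone. Given by gavage (10 mL/kg) in water with 0.5% Tween 80. Pleural fluid measured in mL ± SD; % decrease taken versus vehicle control.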

Rattus norvegicus [2] = assay: Antiinflammatory activity in fasted male rat assessed as decrease in carrageenan-induced pleural fluid at 50 mg/kg, po after 5 hrs by Evans blue carrageenan pleural effusion assay relative to control; type: functional; method in brief: as §1
Rattus norvegicus [3] = assay: Antiinflammatory activity in fasted male rat assessed as decrease in carrageenan-induced pleural fluid at 100 mg/kg, po after 5 hrs by Evans blue carrageenan pleural effusion assay relative to control; type: functional; method in brief: as §1
Rattus norvegicus [4] = assay: Antiinflammatory activity in fasted male rat assessed as decrease in carrageenan-induced pleural fluid at 316 mg/kg, po after 5 hrs by Evans blue carrageenan pleural effusion assay relative to control; type: functional; method in brief: as §1
Liver microsome = assay: Drug metabolism in rat liver microsomes assessed as recovery as total extract radioactivity by TLC; type: ADME
Method in brief: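 14C-labeled substrate (10 mg) was sonicated into 30 mL of 0.1 M Na+/K+ phosphate buffer, pH 7.4. The mixture was extracted with three portions of ether, extract radioactivity recovery was determined, and TLC was run immediately (acetone/CHCl3 2:98).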

Rattus norvegicus [5] = assay: Antiinflammatory activity in fasted male rat assessed as decrease in carrageenan-induced pleural fluid at 0.8 mg/kg, po after 5 hrs by Evans blue carrageenan pleural effusion assay relative to control; type: functional; conditions: for inhibition in vivo at 0.8 mg/kg: Rattus norvegicus, Pleural fluid, po, 5 h; method in brief: as §1
Rattus norvegicus [6] = assay: Antiinflammatory activity in fasted male rat assessed as decrease in carrageenan-induced pleural fluid at 4 mg/kg, po after 5 hrs by Evans blue carrageenan pleural effusion assay relative to control; type: functional; conditions: for inhibition in vivo at 4 mg/kg: Rattus norvegicus, Pleural fluid, po, 5 h; method in brief: as §1
Rattus norvegicus [7] = assay: Antiinflammatory activity against adjuvant-induced arthritis in Lewis Wistar rat assessed as change in 11 day edema volume in adjuvant uninjected foot at 0.03 mg/kg, po treated once daily on days 18 to 22 and […]; type: functional
Method in brief: (§2)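 Therapeutic regimen in the adjuvant-induced arthritic rat model: compound given once daily on days 18-22 and 25-28. Dosed by gavage (10 mL/kg) as a solution or suspension in water containing 0.5% Tween 80. Groups of 8 rats (one group of 7), with vehicle-dosed negative and positive controls. Injected- and uninjected-foot edema (mL ± SD) and body-weight change (g ± SD) recorded over 11 days; p < 0.05 flagged.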

Rattus norvegicus [8] = assay: Antiinflammatory activity against adjuvant-induced arthritis in Lewis Wistar rat assessed as change in 11 day edema volume in adjuvant uninjected foot at 0.316 mg/kg, po treated once daily on days 18 to 22 and […]; type: functional; method in brief: as §2
Rattus norvegicus [9] = assay: Antiinflammatory activity against adjuvant-induced arthritis in Lewis Wistar rat assessed as change in 11 day edema volume in adjuvant uninjected foot at 3.16 mg/kg, po treated once daily on days 18 to 22 and […]; type: functional; method in brief: as §2
Rattus norvegicus [10] = assay: Toxicity in adjuvant-induced arthritis Lewis Wistar rat model assessed as change in 11 day weight at 0.03 mg/kg, po treated once daily on days 18 to 22 and […]; type: organism-based; set-up: dose 0.03 mg/kg, route oral; conditions: in vivo, 264 h; method in brief: as §2
Rattus norvegicus [11] = assay: Toxicity in adjuvant-induced arthritis Lewis Wistar rat model assessed as change in 11 day weight at 0.316 mg/kg, po treated once daily on days 18 to 22 and […]; type: organism-based; set-up: dose 0.316 mg/kg, route oral; conditions: in vivo, 264 h; method in brief: as §2
Rattus norvegicus [12] = assay: Toxicity in adjuvant-induced arthritis Lewis Wistar rat model assessed as change in 11 day weight at 3.16 mg/kg, po treated once daily on days 18 to 22 and […]; type: organism-based; set-up: dose 3.16 mg/kg, route oral; conditions: in vivo, 264 h; method in brief: as §2
Rattus norvegicus [13] = assay: Antiinflammatory activity against adjuvant-induced arthritis in Lewis Wistar rat assessed as change in 11 day edema volume in adjuvant injected foot at 0.316 mg/kg, po treated once daily on days 18 to 22 and […]; type: functional; method in brief: as §2
Rattus norvegicus [14] = assay: Antiinflammatory activity against adjuvant-induced arthritis in Lewis Wistar rat assessed as change in 11 day edema volume in adjuvant injected foot at 3.16 mg/kg, po treated […]; type: functional
Rattus norvegicus [15] = assay: Antiinflammatory activity against adjuvant-induced arthritis in Lewis Wistar rat assessed as potency in adjuvant injected foot treated po once daily on days 18 to 22 and 25 to 28 relative to phenylbutazone
Rattus norvegicus [16] = assay: Antiinflammatory activity against adjuvant-induced arthritis in Lewis Wistar rat assessed as potency in adjuvant uninjected foot treated po once daily on days 18 to 22 and 25 to 28 relative to phenylbutazone
Rattus norvegicus [17] = assay: Antiinflammatory activity against adjuvant-induced arthritis in Lewis Wistar rat assessed as change in 11 day edema volume in adjuvant injected foot at 0.03 mg/kg, po treated once daily on days 18 to 22 and 25 to 28
Rattus norvegicus [18] = assay: Antiinflammatory activity in fasted male rat assessed as decrease in carrageenan-induced pleural fluid at 60 mg/kg, po after 5 hrs by Evans blue carrageenan pleural effusion assay relative to control; type: functional; method in brief: as §1
Rattus norvegicus [19] = assay: Antiinflammatory activity in fasted male rat assessed as decrease in carrageenan-induced pleural fluid at 300 mg/kg, po after 5 hrs by Evans blue carrageenan pleural effusion assay relative to control; type: functional; method in brief: as §1
Rattus norvegicus [20] = assay: Antiinflammatory activity against adjuvant-induced arthritis in Lewis Wistar rat assessed as change in 11 day edema volume in adjuvant injected foot at 0.0031 mg/kg, po treated once daily on days 18 to 22 and […]; type: functional; method in brief: as §2
Rattus norvegicus [21] = assay: Antiinflammatory activity against adjuvant-induced arthritis in Lewis Wistar rat assessed as change in 11 day edema volume in adjuvant injected foot at 0.0316 mg/kg, po treated […]; type: functional
Rattus norvegicus [22] = assay: Antiinflammatory activity against adjuvant-induced arthritis in Lewis Wistar rat assessed as change in 11 day edema volume in adjuvant uninjected foot at 0.0031 mg/kg, po […]; type: functional
Rattus norvegicus [23] = assay: Antiinflammatory activity against adjuvant-induced arthritis in Lewis Wistar rat assessed as change in 11 day edema volume in adjuvant uninjected foot at 0.0316 mg/kg, po treated once daily on days 18 to 22 and […]; type: functional; method in brief: as §2
Rattus norvegicus [24] = assay: Toxicity in adjuvant-induced arthritis Lewis Wistar rat model assessed as change in 11 day weight at 0.0031 mg/kg, po treated once daily on days 18 to 22 and 25 to 28; conditions: in vivo, 264 h
Rattus norvegicus [25] = assay: Toxicity in adjuvant-induced arthritis Lewis Wistar rat model assessed as change in 11 day weight at 0.0316 mg/kg, po treated once daily on days 18 to 22 and 25 to 28; conditions: in vivo, 264 h
Rattus norvegicus [26] = assay: Antiinflammatory activity in fasted male rat assessed as decrease in carrageenan-induced pleural fluid at 2 mg/kg, po after 5 hrs by Evans blue carrageenan pleural effusion assay relative to control; type: functional; method in brief: as §1
Rattus norvegicus [27] = assay: Antiinflammatory activity in fasted male rat assessed as decrease in carrageenan-induced pleural fluid at 20 mg/kg, po after 5 hrs by Evans blue carrageenan pleural effusion assay relative to control; type: functional; method in brief: as §1
Rattus norvegicus [28] = assay: Antiinflammatory activity against adjuvant-induced arthritis in Lewis Wistar rat assessed as change in 11 day edema volume in adjuvant uninjected foot at 10 mg/kg, po […]; type: functional
Rattus norvegicus [29] = assay: Antiinflammatory activity against adjuvant-induced arthritis in Lewis Wistar rat assessed as change in 11 day edema volume in adjuvant uninjected foot at 31.6 mg/kg, po treated once daily on days 18 to 22 and […]; type: functional; method in brief: as §2
Rattus norvegicus [30] = assay: Toxicity in adjuvant-induced arthritis Lewis Wistar rat model assessed as change in 11 day weight at 10 mg/kg, po treated once daily on days 18 to 22 and […]; type: organism-based; set-up: dose 10 mg/kg, route oral; conditions: in vivo, 264 h; method in brief: as §2
Rattus norvegicus [31] = assay: Antiinflammatory activity against adjuvant-induced arthritis in Lewis Wistar rat assessed as change in 11 day edema volume in adjuvant injected foot at 10 mg/kg, po treated once daily on days 18 to 22 and […]; type: functional; method in brief: as §2
Rattus norvegicus [32] = assay: Antiinflammatory activity against adjuvant-induced arthritis in Lewis Wistar rat assessed as change in 11 day edema volume in adjuvant injected foot at 31.6 mg/kg, po treated […]; type: functional
Rattus norvegicus [33] = assay: Toxicity in adjuvant-induced arthritis Lewis Wistar rat model assessed as change in 11 day weight at 31.6 mg/kg, po treated once daily on days 18 to 22 and 25 to 28; conditions: in vivo, 264 h

With `O=C(c1ccccc1)c1cccc2c1NCC2` the inhibition in vivo at 10 mg/kg (Rattus norvegicus [1]) was 14.5% and the inhibition in vivo at 50 mg/kg (Rattus norvegicus [2]) was 35.5%.
`O=C(O)c1cccc2c1NCC2` showed an inhibition in vivo at 100 mg/kg (Rattus norvegicus [3]) of 12.6%.
Compound `O=C1Nc2c(cccc2C(=O)c2ccccc2)C1=O` has an inhibition in vivo at 316 mg/kg (Rattus norvegicus [4]) of 18.4%.
Compound `O=C(c1ccccc1)c1cccc2cc[nH]c12` has a Drug recovery (Liver microsome) of 16%.
`O=C(c1cccc2c1NCC2)[14c]1[14cH][14cH][14cH][14cH][14cH]1` showed a Drug recovery (Liver microsome) of 49%.
For `CCOC(=O)Cc1cccc(C(=O)c2ccccc2)c1N`, the inhibition in vivo at 0.8 mg/kg (Rattus norvegicus [5]) was 26.9%, the inhibition in vivo at 4 mg/kg (Rattus norvegicus [6]) was 37.3% and the Activity (Rattus norvegicus [7]) was 0.6 mL. It also gave an Activity (Rattus norvegicus [8]) of 0.1 mL, an Activity (Rattus norvegicus [9]) of -0.1 mL and an Activity (Rattus norvegicus [10]) of 11 g. For the same compound, the Activity (Rattus norvegicus [11]) was 10 g, the Activity (Rattus norvegicus [12]) was 13 g and the Activity (Rattus norvegicus [13]) was -0.1 mL. The Activity (Rattus norvegicus [14]) was -0.6 mL, the “fold change (FC)” value (Rattus norvegicus [15]) was 10.9 and the “fold change (FC)” value (Rattus norvegicus [16]) was 5.1. It also gave an Activity (Rattus norvegicus [17]) of 0.4 mL.
With `O=C1Cc2cccc(C(=O)c3ccccc3)c2N1` the inhibition in vivo at 60 mg/kg (Rattus norvegicus [18]) was 11.1% and the inhibition in vivo at 300 mg/kg (Rattus norvegicus [19]) was 17.5%.
In the case of `Nc1c(CC(=O)[O-])cccc1C(=O)c1ccccc1.[Na+]` [AMFENAC SODIUM], the “inhibition (INH)” value (Rattus norvegicus [5]) was 11.1%, the “inhibition (INH)” value (Rattus norvegicus [6]) was 33.3% and the Activity (Rattus norvegicus [20]) was 0.2 mL. It also gave an Activity (Rattus norvegicus [21]) of 0.2 mL, an Activity (Rattus norvegicus [8]) of -0.2 mL and an Activity (Rattus norvegicus [22]) of 0.6 mL. For the same compound, the Activity (Rattus norvegicus [23]) was 0.4 mL, the Activity (Rattus norvegicus [11]) was 3 g and the Activity (Rattus norvegicus [13]) was -0.3 mL. For the same compound, the Activity (Rattus norvegicus [24]) was 12 g, the Activity (Rattus norvegicus [25]) was 6 g and the “fold change (FC)” value (Rattus norvegicus [15]) was 14.2. For the same compound, the “fold change (FC)” value (Rattus norvegicus [16]) was 23.9.
Compound `Nc1c(CC(=O)O)cccc1C(=O)c1ccccc1` [AMFENAC] has an inhibition in vivo at 0.8 mg/kg (Rattus norvegicus [5]) of 10.3% and an inhibition in vivo at 4 mg/kg (Rattus norvegicus [6]) of 33.8%.
In the case of `CC(=O)Oc1ccccc1C(=O)O` [ASPIRIN], the inhibition in vivo at 316 mg/kg (Rattus norvegicus [4]) was 31.6%.
Work on `CCCCC1C(=O)N(c2ccccc2)N(c2ccccc2)C1=O` [PHENYLBUTAZONE] yielded an inhibition in vivo at 10 mg/kg (Rattus norvegicus [1]) of 10.5%, an inhibition in vivo at 50 mg/kg (Rattus norvegicus [2]) of 24.2% and an inhibition in vivo at 2 mg/kg (Rattus norvegicus [26]) of 0%. For the same compound, the inhibition in vivo at 20 mg/kg (Rattus norvegicus [27]) was 19.4%, the inhibition in vivo at 100 mg/kg (Rattus norvegicus [3]) was 31% and the Activity (Rattus norvegicus [8]) was 0.4 mL. For the same compound, the Activity (Rattus norvegicus [9]) was 0 mL, the Activity (Rattus norvegicus [28]) was -0.2 mL and the Activity (Rattus norvegicus [29]) was -0.4 mL. For the same compound, the Activity (Rattus norvegicus [11]) was 8 g, the Activity (Rattus norvegicus [12]) was 8 g and the Activity (Rattus norvegicus [30]) was 20 g. For the same compound, the Activity (Rattus norvegicus [13]) was 0.4 mL, the Activity (Rattus norvegicus [14]) was -0.3 mL and the Activity (Rattus norvegicus [31]) was -0.5 mL. The Activity (Rattus norvegicus [32]) was -0.9 mL and the Activity (Rattus norvegicus [33]) was 26 g.

Reference: ChEMBL document CHEMBL3243991, “Antiinflammatory agents. 1. Synthesis and antiinflammatory activity of 2-amino-3-benzoylphenylacetic acid” (J Med Chem, 1979)
